In the array DNA melting data of Ke et al. (doi:10.1101/2024.01.08.574731):

Assays:
[1] = folding enthalpy; higher = less favourable; fluorescence melt of hairpins on a sequencing array, two-state fit; conditions: sodium 0.088 M
Summary of the method: (§1)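 Library hairpins on a sequenced MiSeq flow cell carried annealed Cy3 and quencher oligos, and their Cy3 fluorescence was imaged in 50 mM Na-HEPES pH 8.0 with 25 mM NaCl, in 2.5 °C steps up to 60 °C. Signals were normalised to Cy3 before quenching and to control constructs. Melting temperature and folding enthalpy were obtained from bootstrapped two-state fits, combined by inverse-variance weighting across four replicates, and the fitted temperatures were then raised by 9.35 °C to match UV melts.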

[2] = melting temperature; fluorescence melt of hairpins on a sequencing array, two-state fit, raised by 9.35 °C to match UV melts; conditions: sodium 0.088 M
Summary of the method: as §1

Sequence	folding enthalpy [1]	Tm [2]
GTGACCGAAAGGTATCAC ((((((....)))..)))	-14.8 kcal/mol	39.7 °C
GGCCGTTCGAAAGAAGCC (((..(((....))))))	-13.8 kcal/mol	27.6 °C
GATCTGAGAGCAGATC ((((((....))))))	-37.2 kcal/mol	46.1 °C
GCTTTCGGAAACGAAGGC ((.((((....)))).))	-35.3 kcal/mol	50.9 °C
GCTTCCGAAAGGAAAAGC ((((((....)))..)))	-17.6 kcal/mol	49.7 °C
GCTTACCCGAAAGGGAGC (((..(((....))))))	-15.3 kcal/mol	39 °C
CGCCCACGGAAACGTGCG (((..(((....))))))	-12.3 kcal/mol	37.1 °C
GTAGACGGAAACATCTAC (((((.(....).)))))	-21 kcal/mol	31 °C
GATCGGTGTCCGATC ((((((...))))))	-32 kcal/mol	58.3 °C
TGTCTGAAAAGACA (((((....)))))	-20.4 kcal/mol	47.2 °C
GTCGGCGGAAACACCGAC (((((.(....).)))))	-37.9 kcal/mol	55.3 °C
CGGCGCCGGAAACGGCCG (((..(((....))))))	-8.91 kcal/mol	54.8 °C
GTTATGGGAAACCGTAAC ((((.((....)).))))	-33.2 kcal/mol	44.2 °C
GATCGGACTACCGATC ((((((....))))))	-36.6 kcal/mol	55.6 °C
GTGGTGTCGAAAGACCAC (((..(((....))))))	-16.8 kcal/mol	47.6 °C
GATCCAACTGTGGATC ((((((....))))))	-32.6 kcal/mol	49.1 °C
GCGTAAGGAAACTTACAC (.(((((....))))).)	-18.4 kcal/mol	33.4 °C
GGCAATGGAAACATCGCC (((.(((....))).)))	-34.7 kcal/mol	45.5 °C
GATCCCAGACGGGATC ((((((....))))))	-37.1 kcal/mol	58.6 °C
GATCCGGCATCGGATC ((((((....))))))	-45.5 kcal/mol	64.8 °C
GCGAGTTGTCGC ((((....))))	-15.5 kcal/mol	50.9 °C
GATACCGAAAGGTATC ((((((....))))))	-38.6 kcal/mol	62.5 °C
GCCCACGGAAACGTGGAC (.(((((....))))).)	-14.1 kcal/mol	50.6 °C
GCAATGGGAAACCACTGC (((.(((....))).)))	-28.6 kcal/mol	39.1 °C

Sequence	folding enthalpy [1]	Tm [2]
GCGGATCACCGC ((((....))))	-25.8 kcal/mol	59 °C
GTAGAGGAAACTCTAC ((((((....))))))	-25.3 kcal/mol	49.1 °C
GGAACGGCGAAAGCCTCC (((..(((....))))))	-10.3 kcal/mol	31.6 °C
GCTAAACGAAAGTTGAGC (((.(((....))).)))	-31.8 kcal/mol	50.8 °C
TGTCAGAAATGACA (((((....)))))	-17.6 kcal/mol	40.2 °C
GAGGCGGGAAACCGCTTC ((.((((....)))).))	-15.9 kcal/mol	51 °C
GGAGTTGGAAACAACCCC ((.((((....)))).))	-22.8 kcal/mol	43.5 °C
GCACTCGCGAAAGCGTGC (((..(((....))))))	-14.7 kcal/mol	50.5 °C
GATCAATGGATTGATC ((((((....))))))	-28.3 kcal/mol	45.2 °C
GCTCGCGGAAACACGAGC (((((.(....).)))))	-44.6 kcal/mol	55.2 °C
GTGGTCCGAAAGGAACAC (((.(((....))).)))	-33.6 kcal/mol	65.4 °C
GTGAGGTCGAAAGACCAC (((..(((....))))))	-13 kcal/mol	48.9 °C
GATCGGAGCCCGATC ((((((...))))))	-31.2 kcal/mol	53.4 °C
GGAACCGAAAGGTGCTCC ((((((....)))..)))	-12.5 kcal/mol	38.8 °C
TTGGTGAAAACCAA (((((....)))))	-15.8 kcal/mol	44.8 °C
GGTTCCGCGAAAGCGACC (((..(((....))))))	-8.82 kcal/mol	28.4 °C
GTGGATGGAAACATTCGC (.(.(((....))).).)	-28.4 kcal/mol	34.9 °C
GCCCTGCGAAAGCAAGGC (((.(((....))).)))	-33.9 kcal/mol	55.7 °C
GGGAACCGAAAGGTACCC (((.(((....))).)))	-34.5 kcal/mol	58.6 °C
GCCCTCCGAAAGGACGGC (((.(((....))).)))	-40.7 kcal/mol	50.4 °C
GCCAAGCGAAAGCTTTGC ((.((((....)))).))	-21.4 kcal/mol	53.4 °C
GCTAAGCGAAAGCGTAGC ((((.((....)).))))	-20.3 kcal/mol	61.5 °C
GGCAGTCGAAAGACGCC (((.(((....))))))	-26.6 kcal/mol	65 °C
GAGCAACGAAAGTTCTC (((.(((....))))))	-20.1 kcal/mol	35.6 °C

Sequence	folding enthalpy [1]	Tm [2]
GATCACATTGGTGATC ((((((....))))))	-40.1 kcal/mol	56.7 °C
GACCAGCGAAAGCTCGTC (((.(((....))).)))	-18.6 kcal/mol	42.4 °C
GCGCAAACGAAAGTTCGC (((..(((....))))))	-22.6 kcal/mol	46.7 °C
GTAGTTGGAAACAATTAC (((.(((....))).)))	-23.4 kcal/mol	34.2 °C
GGCTCCGAAAGGACGCC ((((((....))).)))	-29.1 kcal/mol	59.9 °C
GCGGAGCGAAAGCACTGC ((.(.((....)).).))	-12.7 kcal/mol	50 °C
GTTGTCGGAAACGGCAAC ((((.((....)).))))	-37.7 kcal/mol	56.2 °C
GACGCCGGAAACAGCGTC (((((.(....).)))))	-35.9 kcal/mol	54.8 °C
GATCTCAGTTGAGATC ((((((....))))))	-34.5 kcal/mol	54.2 °C
GGGGGTGGAAACGCCCTC (.(((.(....).))).)	-28 kcal/mol	59.5 °C
GCTGATGGAAACATTGGC ((..(((....)))..))	-31 kcal/mol	36 °C
GGAAGCCGAAAGGCGTCC (((.(((....))).)))	-14.6 kcal/mol	61.6 °C
GTGCACGAAAGTGCCAC ((((((....))).)))	-8.14 kcal/mol	54.5 °C
GGTACCGGAAACAGTACC (((((.(....).)))))	-31.1 kcal/mol	39.9 °C
GATCTGTCGTCAGATC ((((((....))))))	-37.6 kcal/mol	50.5 °C
GAAAACACGAAAGTGTTC (((..(((....))))))	-11.9 kcal/mol	35.9 °C
GGCCCTCCGAAAGGAGCC (((..(((....))))))	-10.6 kcal/mol	38.4 °C
GATCCCTAATGGGATC ((((((....))))))	-38.3 kcal/mol	57.6 °C
GACAAAGGAAACTTTGTC (((((((....)))))))	-43.8 kcal/mol	53.9 °C
GCGTGAATACGC ((((....))))	-31.3 kcal/mol	61.2 °C
GGTTGTGGAAACACAGCC ((.((((....)))).))	-42.4 kcal/mol	52.1 °C
GATCTGTAACAGATC ((((((...))))))	-33.5 kcal/mol	48.6 °C
GATCATAACCATGATC ((((((....))))))	-35.7 kcal/mol	47.4 °C
GGAACACGAAAGTGATCC (((.(((....))).)))	-28.5 kcal/mol	52.7 °C

Sequence	folding enthalpy [1]	Tm [2]
GGATTACGAAAGTATTCC (((.(((....))).)))	-32.6 kcal/mol	44 °C
GCGTACGACGC ((((...))))	-23.8 kcal/mol	53.3 °C
CGAGGACGGAAACGTTCG (((..(((....))))))	-19.8 kcal/mol	43.1 °C
GATCACGAAAGTGGATC ((((((....))).)))	-18.2 kcal/mol	46.9 °C
GCGAACGAAAGTTGTCGC ((((((....)))..)))	-26.2 kcal/mol	44.1 °C
GCAGGTGCGAAAGCATGC (((..(((....))))))	-13.5 kcal/mol	43.9 °C
GAGAACGAAAGTTAGCTC ((((((....)))..)))	-10 kcal/mol	24.5 °C
GATGAGGGAAACCCCATC ((((.((....)).))))	-31.4 kcal/mol	41.2 °C
GATCCTGACTAGGATC ((((((....))))))	-43.3 kcal/mol	56.7 °C
GATCGATGTTTCGATC ((((((....))))))	-43 kcal/mol	53.5 °C
GTTTTACCGAAAGGTAAC (((..(((....))))))	-12.3 kcal/mol	33.6 °C
GCGGTCCGCCGC ((((....))))	-19.7 kcal/mol	63.6 °C
GCGTCGTTACGC ((((....))))	-21.8 kcal/mol	52.6 °C
GAACCCGGAAACGGGTCC (.(((((....))))).)	-11.2 kcal/mol	45.4 °C
GGTCACGAAAGTGGTACC ((((((....)))..)))	-14.3 kcal/mol	42.7 °C
GAATATCCGAAAGGATTC (((..(((....))))))	-13.4 kcal/mol	28.5 °C
GATTACGAAAGTAATC ((((((....))))))	-40 kcal/mol	56.4 °C
GCACCAGGAAACTGATGC (((.(((....))).)))	-28.6 kcal/mol	45 °C
GCTAAGGGAAACCTTAGC (((((((....)))))))	-40.7 kcal/mol	59.8 °C
GCAGGCGAAAGCCTTGC ((((((....))).)))	-17.6 kcal/mol	59.2 °C
GAAAACGAAAGTTGATTC ((((((....)))..)))	-17.8 kcal/mol	33.6 °C
